High-throughput results (PubChem BioAssay)
A selection: hits, their analogues and other compounds. The true share with any hit is near 1.1%.
Diaph inh CS: diaphorase inhibition or chemical oxidation counter-screen; diaphorase resazurin-to-resorufin fluorescence, NADH, 16 min; bacterial (C. kluyveri) enzyme, not human; inhibition, % at 20 µM; 190,000 tested, 0.69% active; AID 1217;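 active = primary screen inhibition at 20 µM above a set limit, cut at about 50% in these data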
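Benchmarks: positive control wells lacking NADH, neutral wells with DMSO only. System: bacterial diaphorase enzyme (C. kluyveri). Input: 0.14 U/mL diaphorase, enzyme working solution. Detection: resorufin fluorescence, excitation 544 nm, emission 590 nm. Times: 16-min room-temperature incubation before reading.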
PMI activator: phosphomannose isomerase (human) activation; activation factor at 20 µM; 190,000 tested, 0.005% active; purified human PMI, coupled resazurin fluorescence, 20 min; hits give high values; 1 = vehicle control, 0 substrate-free wells;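 active = activation factor of 2 or more at 20 µM, relative to plate controls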
Target sequence (P34949 whole entry, looked up): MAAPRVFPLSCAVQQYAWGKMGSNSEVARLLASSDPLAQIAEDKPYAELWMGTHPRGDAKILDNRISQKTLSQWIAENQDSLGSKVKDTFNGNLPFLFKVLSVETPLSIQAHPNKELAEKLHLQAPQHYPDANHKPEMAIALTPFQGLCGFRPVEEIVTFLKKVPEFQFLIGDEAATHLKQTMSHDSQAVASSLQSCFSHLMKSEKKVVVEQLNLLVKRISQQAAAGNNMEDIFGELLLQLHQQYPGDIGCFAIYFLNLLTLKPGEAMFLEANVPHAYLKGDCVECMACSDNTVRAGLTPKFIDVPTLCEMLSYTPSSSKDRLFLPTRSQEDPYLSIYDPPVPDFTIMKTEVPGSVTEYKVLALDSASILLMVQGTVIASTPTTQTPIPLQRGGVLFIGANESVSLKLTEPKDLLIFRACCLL
PMI act satM6P: PMI (human) activation, high substrate | AID 1216 | coupled PMI enzyme assay, resazurin fluorescence, 20 min; hits give high values; 1 = untreated enzyme, 0 = substrate-free blank | 190,000 tested, 0.34% active | P34949 | activation factor at 20 µM;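 active = activation factor of 2 or more at 20 µM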
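Test system – human PMI in coupled enzyme assay · Timing – 20 min incubation at room temperature · Detection – Diaphorase-driven resazurin-to-resorufin fluorescence, excitation 544, emission 590 nm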
G6PDH CS: L. mesenteroides G6PDH inhibition counter-screen | Purified L. mesenteroides G6PDH, diaphorase/resazurin coupled fluorescence, 45 min | inhibition, % at 5 µM | 200,000 tested, 0.12% active | AID 1020; in the data active = inhibition above about 50%
Diaphorase act: activates diaphorase or chemically reduces, flagging diaphorase assay artifacts; AID 1229; Diaphorase/resazurin coupled assay, resorufin fluorescence, 16 min; hits give high values; 1 = vehicle wells, 0 = NADH-free wells; 190,000 tested, 0.005% active; activation factor at 20 µM;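 active = diaphorase activity raised at least twofold by the compound at 20 µM; inactive = activation factor below 2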
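Material: Clostridium kluyveri diaphorase, purified enzyme; Quantity: enzyme 0.07 U/mL final; Medium: HEPES pH 7.4 buffer with MgCl2 and Tween 20; Dosing: single compound dose of 20 µM, 1% DMSO final; Schedule: 16 min reaction at room temperature; Measured by: red resorufin fluorescence at 544/590 nm excitation/emission.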
Redox H2O2 prof: compounds producing H2O2 with reducing agent – biochemical, NIH compound library profiling, artefact control for MLSCN library redox annotation, primary screen; DTT-dependent redox cycling H2O2, phenol red/HRP absorbance; 100% = 100 µM peroxide control, 0% = buffer; activation, % at 10 µM; 200,000 tested, 0.03% active;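 active = activation of at least 50% relative to the plate's high and low controls in the primary single-dose screen; inactive = activation below 50%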;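 also: compound incubated with DTT at 0.8 mM final as the reducing agent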
Each line names hits and unclear results; the compound was inactive in the other large screens.

O=C(N/N=C/c1c(O)ccc2ccccc12)c1ccc[n+](CCO)c1	Diaph inh CS 54
N#Cc1ccc(OCC(=O)N/N=C/C2CC=CCC2)cc1 (stereo unspecified)	none
COc1cc(/C=C2\CC/C(=C\c3cc(OC)c(O)c(OC)c3)C2=O)cc(OC)c1O	Diaph inh CS 71, G6PDH CS 56
O=[N+]([O-])c1cc(/C=N/n2c(-c3ccncc3)n[nH]c2=S)ccc1Cl	Diaph inh CS 53.3
COc1ccc(S(=O)(=O)CCC(=O)Nc2cccc(OC)c2)cc1	none
CC/C(=N\NC(=O)C(N)=O)c1ccccc1O	none
CC(C)C(c1nnnn1Cc1ccc(F)cc1)N1CCN(c2ccc(O)cc2)CC1 (stereo unspecified)	Diaph inh CS 62.0
COCc1cc(C)nc2sc(C(=O)NCCO)c(-n3cccc3)c12	none
O=C(CN1CCN(CCN2C(=O)c3cccc4cccc(c34)C2=O)CC1)c1ccc(Cl)cc1	PMI act satM6P 2.6
O=C(COc1ccccc1/C=C\c1nc(O)c([N+](=O)[O-])c(=O)[nH]1)Nc1ccccc1	Diaph inh CS 72
COC(=O)/C=c1/sc2nc3ccccc3n2c1=O	none
O=C1CC(c2ccc(O)cc2)Oc2cc(O)cc(O)c21 (stereo unspecified)	none
O=C(Nc1ccc(N2CCOCC2)cc1)Nc1ccc2nc(-c3ccco3)c(-c3ccco3)nc2c1	none
Oc1cccc(/C=N/NC(=S)Nc2cccnc2)c1O	Diaph inh CS 60, G6PDH CS 51 (no result: Redox H2O2 prof)
COc1ccc(/C=N/n2cnc3c([nH]c4ccccc43)c2=O)cc1COc1ccccn1	none
CCOC(=O)C(=CNc1ccc(C#N)cc1)C(=O)OCC	none
Oc1ccccc1/C=N/Nc1cccc2cccnc12	none
CSc1nnc(-c2ccco2)c(-c2ccco2)n1	Diaph inh CS 61
CCOc1cc(CNn2cn[nH]c2=S)cc(Cl)c1OCc1ccccc1F	none
Cc1cccc(NC(=O)CC2Nc3cccc4cccc(c34)NC2=O)c1 (stereo unspecified)	Diaph inh CS 68
Cc1cc(Cl)ccc1NC(=S)NCc1ccccc1Cl	none
O=C(Nc1ccc2c(c1)OCCO2)N1CCN(Cc2ccccc2)CC1	none
CC(C)N1C(=O)CCC1C(=O)NCc1cccs1 (stereo unspecified)	none
Cc1ccc(C)c(C(=O)COC(=O)c2cc([N+](=O)[O-])ccc2NCCO)c1	none
CN(C)CCNC(=O)c1ccc(Sc2ccc(Br)cc2)c([N+](=O)[O-])c1	none
O=[N+]([O-])c1ccc(O)c2ncccc12	G6PDH CS 66
COc1ccc(/C=N/NC(=O)c2nn(-c3ccccc3)c(=O)c3c(N)scc23)cc1	Diaph inh CS 57
O=C(O)c1ccc(/C=N/NC(=O)c2cc(-c3ccc4c5c(cccc35)CC4)n[nH]2)cc1	Diaph inh CS 68
O=C(N/N=C/c1ccccn1)c1cc(-c2cccc3ccccc23)n[nH]1	none
O=C1c2cccc3c(N4CCCCC4)ccc(c23)C(=O)N1c1ccc(O)cc1	none
Cc1ccc(-c2nnc3ccc(SCC(=O)N4CCCc5ccccc54)nn23)cc1	Diaph inh CS 50
O=C(Nc1ccc2nc(-c3ccco3)c(-c3ccco3)nc2c1)NC1CC1	Diaph inh CS 79.7
CCCCn1c2nc3ccccc3nc2c2c(=O)n(C(C)CC)cnc21 (stereo unspecified)	none
O=c1[nH]ncc(NCc2ccc(Cl)cc2)c1Cl	none
CC(=O)OCCNc1cc(Sc2nc3ccccc3[nH]2)c2nonc2c1[N+](=O)[O-]	none
CC(=O)Nc1ccc(NC(=O)CC2Nc3cccc4cccc(c34)NC2=O)cc1 (stereo unspecified)	Diaph inh CS 77
CC1CCCN(CC(O)COC(c2ccccc2)c2ccccc2)C1 (stereo unspecified)	none
Cc1ccc(-c2nnc3ccc(SCC(=O)N4CCc5ccccc54)nn23)cc1	none
Cn1c2ccccc2c(=O)n2c(=O)c3ccccc3cc12	G6PDH CS 51
COCCCNC(=O)C1CCC(CNS(=O)(=O)c2ccc(C)cc2)CC1 (stereo unspecified)	none
Clc1cccc(N/N=C/c2ccncc2)c1	none
CC(=O)N(C1=C(N)C(=O)c2ccccc2C1=O)C(C)C	none
CCOc1ccc(OCC)c(NC(=O)CCCN2C(=S)NC(C)(C)CC2C)c1 (stereo unspecified)	none
CCOC(=O)Cc1cc(=O)n(-c2nc3ccccc3s2)[nH]1	PMI act satM6P 2.4
COc1cc(C(=S)N2CCN(c3cccc(Cl)c3)CC2)ccc1O	none
CCOc1ccc2c(c1)/C(=C(\C(Cl)=C(Cl)Cl)[N+](=O)[O-])N2	Diaph inh CS 51
CCN(CC)S(=O)(=O)c1cccc(C(=O)N/N=C/c2ccc([N+](=O)[O-])o2)c1	none
O=c1sc2ccccc2n1COc1ccc(Cl)cc1	none
CSC(=NCc1cccnc1)NS(=O)(=O)c1cccs1	Diaph inh CS 74
Cc1cc2cc(CCNC(=O)C(C)C)c(=O)[nH]c2cc1C	none (no result: Diaph inh CS, PMI activator, PMI act satM6P, G6PDH CS, Diaphorase act)
COc1ccc(C(=O)NNC(=O)CNC(=O)C2CCCCC2)cc1	none
CCCSC1=N/C(=C\C=C\c2ccco2)C(=O)S1	Diaph inh CS 51
CCNc1ccc(Br)cc(C(=O)/C=C/c2ccc3c(c2)OCO3)c1=O	Diaph inh CS 59
CNc1oc(Cc2ccccc2)nc1S(=O)(=O)c1ccc(Cl)cc1	Diaph inh CS 53.5
CNc1ccc(Br)cc(C(=O)/C=C/c2ccc(Cl)cc2Cl)c1=O	Diaph inh CS 85
COc1ccc(Cn2c(=O)[nH]c3cc(C(=O)NCCc4ccc(S(N)(=O)=O)cc4)ccc3c2=O)cc1	none
NCCc1ccc(O)c(O)c1	Diaph inh CS 54
COC(=O)CCSc1cc(NCCOC(C)=O)c([N+](=O)[O-])c2nonc12	none
CCOc1ccc(NC(=O)CC2Nc3ccccc3NC2=O)cc1 (stereo unspecified)	none
CCC(=O)N(C1=C(NC(C)C)C(=O)c2ccccc2C1=O)C(C)C	G6PDH CS 55.2
CCCC(=O)OCCNc1cc(SCCC(=O)OC)c2nonc2c1[N+](=O)[O-]	Diaph inh CS 75
CCN(CC)C(=O)c1ccccc1NS(C)(=O)=O	Diaph inh CS 73.6
CCC(=O)c1ccc(OCC(=O)OCC(=O)Nc2sccc2C(N)=O)cc1	none
COCc1cc(C)nc(N/N=C/c2ccc(-c3ccc(Cl)cc3[N+](=O)[O-])o2)c1C#N	none
COc1ccc(-c2cc3nc(-c4ccccc4)cc(N4CCCC(O)C4)n3n2)cc1 (stereo unspecified)	none
O=[N+]([O-])c1cc(Cl)c(O)c2ncccc12	G6PDH CS 59
COc1ccc(CNc2cc(NCCCO)c([N+](=O)[O-])c3nonc23)cc1	Diaph inh CS 61
O=C1c2cccc3c(N4CCCCC4)ccc(c23)C(=O)N1c1ccccc1O	Diaph inh CS 61
